The values that follow come from ChEMBL document CHEMBL1149527, “Antiproliferative and apoptosis inducing properties of pyrano[3,2-c]pyridones accessible by a one-step multicomponent synthesis” (Bioorg Med Chem Lett, 2007).

Test [1] concerns Jurkat. The experiment in a line: Cell cycle arrest in Jurkat cells assessed as accumulation at S phase at 25 uM after 15 hrs relative to control. Format: functional, Homo sapiens. The gist of the method:
(§1)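 Jurkat cells treated 15 h (test agents 5 μM, colchicine 25 μM, DMSO vehicle control); DNA stained with Vybrant Orange and analysed by flow cytometry; percent of cells in G0/G1, S and G2/M given as mean ± SD.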

Test [2] relates to Jurkat. The experiment in a line: Cell cycle arrest in Jurkat cells assessed as accumulation at G2/M phase at 25 uM after 15 hrs relative to control. Format: functional, Homo sapiens. The gist of the method: as §1
Test [3] has as its system Jurkat. The experiment in a line: Cell cycle arrest in Jurkat cells assessed as accumulation at G0/G1 phase at 25 uM after 15 hrs relative to control. Format: functional, Homo sapiens. The gist of the method: as §1
In the next test the test system is HeLa. Put plainly: Antiproliferative activity against human HeLa cells after 48 hrs by MTT assay relative to control. Format: functional, cell-based. The gist of the method: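 HeLa cells exposed to compounds for 48 h; viability read as mitochondrial dehydrogenase activity by MTT reduction; IC50 values derived.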
In general terms: Tetrazolium dyes change colour on reduction, which living cells bring about.

Test [4] concerns Jurkat. The experiment in a line: Induction of apoptosis in Jurkat cells at 5 uM after 36 hrs by flow cytometry. Format: functional, Homo sapiens. The gist of the method: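 Jurkat cells incubated 36 h with agents at 5 μM (DMSO control); apoptosis scored by flow cytometry after annexin-V/propidium iodide staining; two experiments.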
Test [5] relates to Jurkat. Put plainly: Cell cycle arrest in Jurkat cells assessed as accumulation at G2/M phase at 5 uM after 15 hrs relative to control. Format: functional, Homo sapiens. The gist of the method:
as §1

Test [6] deals with Jurkat. The experiment in a line: Cell cycle arrest in Jurkat cells assessed as accumulation at S phase at 5 uM after 15 hrs relative to control. Format: functional, Homo sapiens. The gist of the method: as §1
The test system of test [7] is Jurkat. The experiment in a line: Cell cycle arrest in Jurkat cells assessed as accumulation at G0/G1 phase at 5 uM after 15 hrs relative to control. Format: functional, Homo sapiens. The gist of the method: as §1

Activity calls are given as the source filed them. The rule behind the calls is not given here. Bounds are passed on as bounds.

Take `COc1cc2c(c(OC)c1OC)-c1ccc(OC)c(=O)cc1[C@@H](NC(C)=O)CC2` [COLCHICINE]: the Activity in the test with Jurkat [1] turned out to be 23.1%; in the test on Jurkat [2], 57.9%; with Jurkat [3], 19%.
As a reminder, the IC50 is the concentration that inhibits the measured activity by half. The compound `Cc1cc2c(c(=O)o1)C(c1cccc(Br)c1)C(C#N)=C(N)O2` (stereo not drawn) showed an IC50 with HeLa above 100 µM.
Turning to `Cc1cc2c(c(=O)n1C)C(c1cccc(Br)c1)C(C#N)=C(N)O2` (stereo not drawn), the Activity with Jurkat [4] is 50%. Moreover, in the test on HeLa, the 50% inhibitory concentration (IC50) came to 6.5 µM.
On the same counts, the results for `COc1cc(C2C(C#N)=C(N)Oc3cc(C)n(C)c(=O)c32)cc(Br)c1O` (stereo not drawn) are 50% and 2.67 µM.
On to `Cc1cc2c(c(=O)n1C)C(c1ccc(Cl)c(Cl)c1)C(C#N)=C(N)O2` (stereo not drawn), for which, in the test with Jurkat [4] (Homo sapiens), the outcome was inactive. Further, it took 18.3 µM to reach half-maximal inhibition in the test with HeLa (IC50).
In the same order, the values of `Cc1cc2c(c(=O)n1C)C(c1ccc(C(C)C)cc1)C(C#N)=C(N)O2` (stereo not drawn) are “inactive” and above 100 µM.
For the compound `CCOc1c(Br)cc(C2C(C#N)=C(N)Oc3cc(C)n(C)c(=O)c32)cc1OC` (stereo not drawn), in the test with Jurkat [4], the Activity was 50%. In the test on HeLa, this compound came in with an IC50 of 1.08 µM.
`Cc1cc2c(c(=O)n1C)C(c1cccc([N+](=O)[O-])c1)C(C#N)=C(N)O2` (stereo not drawn): in the test on Jurkat [4] (Homo sapiens), the outcome was inactive. Moreover, inhibition in the test on HeLa was half-maximal at 35 µM (IC50).
Turning to `COc1cc(C2C(C#N)=C(N)Oc3cc(C)n(C)c(=O)c32)cc(Br)c1OC` (stereo not drawn), the Activity was determined as 50% in the test with Jurkat [4], 68.5% with Jurkat [5], 19% with Jurkat [6] and 12% in the test with Jurkat [7]. Also, the IC50 in the test with HeLa amounted to 0.58 µM.
With `COc1ccc(CCn2c(C)cc3c(c2=O)C(c2cc(OC)c(OC)c(OC)c2)C(C#N)=C(N)O3)cc1OC` (stereo not drawn), the result in the test with Jurkat [4] (Homo sapiens) was inactive. In the test on HeLa, this compound returned an IC50 of 22.7 µM.
With `COc1cc(C2C(C#N)=C(N)Oc3cc(C)n(C)c(=O)c32)cc(OC)c1OC` (stereo not drawn), the IC50 in the test on HeLa was determined as 43.3 µM.
Consider `Cc1cc2c(c(=O)n1C)C(c1ccc(N(C)C)c(Br)c1)C(C#N)=C(N)O2` (stereo not drawn), for which the Activity in the test on Jurkat [4] is given as 50%; with Jurkat [5], 67.5%; with Jurkat [6] it was 18.1%; in the test on Jurkat [7], 14.4%. In the test on HeLa, this compound displayed an IC50 of 0.33 µM.
Compound `Cc1cc2c(c(=O)n1C)C(c1ccc(F)c(Br)c1)C(C#N)=C(N)O2` (stereo not drawn) had an Activity with Jurkat [4] of 50%. This compound came in with an IC50 with HeLa of 6.33 µM.
In the same order, the values of `COc1cc(C2C(C#N)=C(N)Oc3cc(C)n(C)c(=O)c32)cc(Br)c1OC(C)=O` (stereo not drawn) are 50% and 3.5 µM.
